According to ChEMBL document CHEMBL4028872, “Structure-Activity Relationship, Pharmacological Characterization, and Molecular Modeling of Noncompetitive Inhibitors of the Betaine/γ-Aminobutyric Acid Transporter 1 (BGT1)” (J Med Chem, 2017):
Active and inactive are the calls of the source. The rule behind the calls is not given here.

Assays:
[1] = target: Sodium- and chloride-dependent GABA transporter 3 (Homo sapiens, UniProt P48066, S468Y); test: Inhibition of human GAT3 S468Y mutant expresses in tsA201 cells assessed as reduction in [3H]GABA uptake after 3 mins by scintillation counting method; format: cell-based
Chain of Sodium- and chloride-dependent GABA transporter 3 (Homo sapiens, UniProt P48066, S468Y) (P48066 whole entry S468Y): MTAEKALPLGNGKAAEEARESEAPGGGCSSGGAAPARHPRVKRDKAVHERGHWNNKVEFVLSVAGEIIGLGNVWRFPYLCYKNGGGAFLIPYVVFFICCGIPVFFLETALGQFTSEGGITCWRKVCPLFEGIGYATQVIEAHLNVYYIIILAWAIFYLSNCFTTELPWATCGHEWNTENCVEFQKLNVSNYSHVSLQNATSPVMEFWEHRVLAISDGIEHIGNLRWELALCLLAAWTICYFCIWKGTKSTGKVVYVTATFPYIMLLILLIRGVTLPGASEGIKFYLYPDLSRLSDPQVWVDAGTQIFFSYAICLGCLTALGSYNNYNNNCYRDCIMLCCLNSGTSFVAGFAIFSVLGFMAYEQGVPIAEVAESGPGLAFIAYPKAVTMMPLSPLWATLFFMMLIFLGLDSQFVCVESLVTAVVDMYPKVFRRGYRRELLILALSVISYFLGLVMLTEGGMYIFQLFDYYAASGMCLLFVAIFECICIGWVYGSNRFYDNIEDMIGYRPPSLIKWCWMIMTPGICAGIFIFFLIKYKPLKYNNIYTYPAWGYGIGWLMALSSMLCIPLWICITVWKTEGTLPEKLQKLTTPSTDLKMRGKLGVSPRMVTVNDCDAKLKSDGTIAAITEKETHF
Summary of the method: (§1)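 Site-directed mutant transporters transiently transfected (PolyFect) into tsA201 cells, plated and used about 24 h later. Cells were washed with HBSS containing 20 mM HEPES, 1 mM CaCl2 and 1 mM MgCl2, pH 7.4. Uptake of 30 nM [3H]GABA was run with varied inhibitor concentrations for 3 min at 37 °C, then three ice-cold washes and scintillation counting. IC50 was taken from variable-slope sigmoidal fits. Triplicates, at least three independent experiments.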

[2] = target: Sodium- and chloride-dependent GABA transporter 1 (Mus musculus, UniProt P31648); test: Inhibition of mouse GAT1 expressed in HEK293 cells assessed as reduction in [3H]GABA uptake after 3 mins by scintillation counting method; format: cell-based
Summary of the method: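 HEK293 lines stably expressing a single mouse GAT subtype, kept under blasticidin-S (5 µg/mL) selection. Cells were assayed about 24 h after plating with 30 nM [3H]GABA plus varying compound concentrations for 3 min at 37 °C in HBSS buffered with 20 mM HEPES (1 mM CaCl2, 1 mM MgCl2, pH 7.4). Cells were washed ice-cold and radioactivity counted. IC50 came from sigmoidal variable-slope fits.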

[3] = target: D(2) dopamine receptor (Homo sapiens) (UniProt P14416); test: Displacement of [3H]N-methylspiperone from human Dopamine receptor D2 receptor expressed in fibroblast cell membranes at 10 uM after 90 mins by scintillation counting method
Chain of D(2) dopamine receptor (Homo sapiens) (P14416 whole entry): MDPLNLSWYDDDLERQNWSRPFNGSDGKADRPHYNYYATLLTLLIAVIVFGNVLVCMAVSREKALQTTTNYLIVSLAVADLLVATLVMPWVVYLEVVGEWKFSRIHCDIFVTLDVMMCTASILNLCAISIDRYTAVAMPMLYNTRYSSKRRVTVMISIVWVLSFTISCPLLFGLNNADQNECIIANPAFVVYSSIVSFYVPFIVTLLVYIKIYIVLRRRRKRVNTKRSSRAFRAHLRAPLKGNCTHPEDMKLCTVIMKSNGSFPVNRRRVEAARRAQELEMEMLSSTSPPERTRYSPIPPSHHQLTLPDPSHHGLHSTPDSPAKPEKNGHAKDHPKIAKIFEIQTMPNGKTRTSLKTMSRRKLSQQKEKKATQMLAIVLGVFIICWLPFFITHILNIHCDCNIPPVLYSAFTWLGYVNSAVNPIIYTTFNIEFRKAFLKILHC

[4] = target: Sodium- and chloride-dependent betaine transporter (Homo sapiens, UniProt P48065, I386F); test: Inhibition of human BGT1 I386F mutant expressed in tsA201 cells assessed as reduction in [3H]GABA uptake after 3 mins by scintillation counting method; format: cell-based
Chain of Sodium- and chloride-dependent betaine transporter (Homo sapiens, UniProt P48065, I386F) (P48065 whole entry I386F): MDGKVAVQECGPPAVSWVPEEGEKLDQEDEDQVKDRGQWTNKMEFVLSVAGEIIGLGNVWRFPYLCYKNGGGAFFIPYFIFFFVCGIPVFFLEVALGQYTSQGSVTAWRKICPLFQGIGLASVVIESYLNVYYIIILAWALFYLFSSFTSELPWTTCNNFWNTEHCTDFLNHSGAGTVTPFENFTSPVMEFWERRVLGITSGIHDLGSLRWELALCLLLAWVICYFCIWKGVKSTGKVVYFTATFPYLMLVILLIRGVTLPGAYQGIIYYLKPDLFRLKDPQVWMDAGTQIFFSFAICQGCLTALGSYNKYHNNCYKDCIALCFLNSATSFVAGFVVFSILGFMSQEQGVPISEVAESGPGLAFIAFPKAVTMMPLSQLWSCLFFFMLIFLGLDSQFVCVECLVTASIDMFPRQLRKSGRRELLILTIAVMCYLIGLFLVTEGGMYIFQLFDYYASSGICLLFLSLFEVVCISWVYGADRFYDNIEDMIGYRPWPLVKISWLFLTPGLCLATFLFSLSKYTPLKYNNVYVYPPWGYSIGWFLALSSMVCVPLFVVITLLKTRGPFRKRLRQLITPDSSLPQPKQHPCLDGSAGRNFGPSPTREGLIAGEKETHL
Summary of the method: (§2)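 tsA201 cells transiently transfected with wild-type or mutant human BGT1 (PolyFect) were plated about 24 h before assay. Three ice-cold washes followed, then scintillation counting.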

[5] = target: D(4) dopamine receptor (Homo sapiens) (UniProt P21917); test: Displacement of [3H]N-methylspiperone from human Dopamine receptor D4 receptor at 10 uM after 90 mins by scintillation counting method
Chain of D(4) dopamine receptor (Homo sapiens) (P21917 whole entry): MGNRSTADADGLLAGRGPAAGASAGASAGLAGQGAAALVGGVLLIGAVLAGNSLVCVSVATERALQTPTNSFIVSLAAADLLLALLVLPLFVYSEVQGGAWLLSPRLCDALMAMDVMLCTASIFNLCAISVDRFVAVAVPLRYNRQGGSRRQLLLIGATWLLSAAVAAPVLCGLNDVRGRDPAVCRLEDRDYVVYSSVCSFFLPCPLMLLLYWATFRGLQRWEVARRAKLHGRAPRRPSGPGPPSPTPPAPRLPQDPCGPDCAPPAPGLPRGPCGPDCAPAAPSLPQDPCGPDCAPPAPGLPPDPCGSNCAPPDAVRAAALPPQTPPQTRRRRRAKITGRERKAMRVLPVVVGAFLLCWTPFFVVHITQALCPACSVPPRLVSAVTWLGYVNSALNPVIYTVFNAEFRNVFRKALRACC

[6] = target: Sodium- and chloride-dependent GABA transporter 1 (Homo sapiens, UniProt P30531); format: cell-based
Chain of Sodium- and chloride-dependent GABA transporter 1 (Homo sapiens, UniProt P30531) (P30531 whole entry): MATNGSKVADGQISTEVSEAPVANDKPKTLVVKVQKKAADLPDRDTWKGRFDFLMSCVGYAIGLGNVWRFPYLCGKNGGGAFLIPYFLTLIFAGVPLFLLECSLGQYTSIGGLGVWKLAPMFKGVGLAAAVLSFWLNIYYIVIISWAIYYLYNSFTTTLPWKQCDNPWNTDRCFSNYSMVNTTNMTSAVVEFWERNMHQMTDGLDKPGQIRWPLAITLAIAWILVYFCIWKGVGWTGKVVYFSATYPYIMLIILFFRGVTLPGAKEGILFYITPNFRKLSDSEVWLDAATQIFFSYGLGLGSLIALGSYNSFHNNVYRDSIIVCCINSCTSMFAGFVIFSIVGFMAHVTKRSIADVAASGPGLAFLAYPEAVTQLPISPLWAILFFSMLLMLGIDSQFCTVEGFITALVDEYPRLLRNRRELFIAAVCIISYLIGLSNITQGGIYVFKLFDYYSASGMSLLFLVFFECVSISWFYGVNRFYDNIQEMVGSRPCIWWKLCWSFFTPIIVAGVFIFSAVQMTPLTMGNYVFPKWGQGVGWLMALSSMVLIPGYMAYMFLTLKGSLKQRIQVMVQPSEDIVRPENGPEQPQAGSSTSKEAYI

[7] = target: Sodium- and chloride-dependent betaine transporter (Homo sapiens, UniProt P48065, Y453A); test: Inhibition of human BGT1 Y453A mutant expressed in tsA201 cells assessed as reduction in [3H]GABA uptake after 3 mins by scintillation counting method; format: cell-based; summary of the method: as §2
Chain of Sodium- and chloride-dependent betaine transporter (Homo sapiens, UniProt P48065, Y453A) (P48065 whole entry Y453A): as the sequence (P48065 whole entry I386F) above, with F386I, Y453A counted along it

[8] = target: Sodium- and chloride-dependent GABA transporter 3 (Homo sapiens, UniProt P48066, L314Q); test: Inhibition of human GAT3 L314Q mutant expresses in tsA201 cells assessed as reduction in [3H]GABA uptake after 3 mins by scintillation counting method; format: cell-based; summary of the method: as §1
Chain of Sodium- and chloride-dependent GABA transporter 3 (Homo sapiens, UniProt P48066, L314Q) (P48066 whole entry L314Q): as the sequence (P48066 whole entry S468Y) above, with L314Q, Y468S counted along it

[9] = target: D(1A) dopamine receptor (Homo sapiens) (UniProt P21728); test: Displacement of [3H]SCH23390 from human Dopamine receptor D1 receptor expressed in HEKT cell membranes at 10 uM after 90 mins by scintillation counting method
Chain of D(1A) dopamine receptor (Homo sapiens) (P21728 whole entry): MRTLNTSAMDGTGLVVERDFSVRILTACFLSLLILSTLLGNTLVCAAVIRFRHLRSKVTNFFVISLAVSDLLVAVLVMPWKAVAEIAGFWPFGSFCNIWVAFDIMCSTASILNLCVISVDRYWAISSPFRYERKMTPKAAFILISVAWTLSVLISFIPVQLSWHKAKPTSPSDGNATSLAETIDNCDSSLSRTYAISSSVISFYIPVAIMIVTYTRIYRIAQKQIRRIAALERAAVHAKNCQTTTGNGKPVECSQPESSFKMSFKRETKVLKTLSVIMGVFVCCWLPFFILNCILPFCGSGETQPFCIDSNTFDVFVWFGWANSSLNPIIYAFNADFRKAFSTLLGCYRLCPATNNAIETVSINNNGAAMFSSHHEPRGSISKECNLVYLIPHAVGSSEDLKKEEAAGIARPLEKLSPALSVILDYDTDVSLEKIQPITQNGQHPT

[10] = target: T1, Sodium- and chloride-dependent GABA transporter 3 (Homo sapiens, UniProt P48066); test: Inhibition of human GAT3 expresses in tsA201 cells assessed as reduction in [3H]GABA uptake after 3 mins by scintillation counting method; format: cell-based
T1 sequence (P48066 whole entry): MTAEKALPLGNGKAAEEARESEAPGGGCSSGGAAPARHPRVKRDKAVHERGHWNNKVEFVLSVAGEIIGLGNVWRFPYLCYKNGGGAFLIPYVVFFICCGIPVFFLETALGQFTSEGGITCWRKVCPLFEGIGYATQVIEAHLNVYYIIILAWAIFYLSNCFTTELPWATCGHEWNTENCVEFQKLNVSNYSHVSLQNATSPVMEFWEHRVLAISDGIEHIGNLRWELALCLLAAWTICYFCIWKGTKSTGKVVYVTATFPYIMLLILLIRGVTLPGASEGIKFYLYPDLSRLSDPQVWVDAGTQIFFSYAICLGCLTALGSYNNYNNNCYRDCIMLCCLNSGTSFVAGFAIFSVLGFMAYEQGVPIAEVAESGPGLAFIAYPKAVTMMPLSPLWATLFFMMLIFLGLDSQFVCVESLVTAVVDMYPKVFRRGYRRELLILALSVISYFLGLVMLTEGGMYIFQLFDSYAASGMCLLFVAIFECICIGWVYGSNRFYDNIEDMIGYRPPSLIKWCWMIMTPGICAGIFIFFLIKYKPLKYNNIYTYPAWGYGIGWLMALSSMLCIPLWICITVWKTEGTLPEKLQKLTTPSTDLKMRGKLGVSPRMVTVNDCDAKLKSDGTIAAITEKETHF
Summary of the method: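 Wild-type human GAT transiently expressed in tsA201 cells via pcDNA5/FRT and PolyFect. Uptake of 30 nM [3H]GABA was run for 3 min at 37 °C in HBSS/20 mM HEPES with 1 mM CaCl2 and 1 mM MgCl2, pH 7.4, across a range of test concentrations. Ice-cold washes were followed by scintillation counting. IC50 was obtained by sigmoidal variable-slope fitting, reported as mean pIC50 ± S.E.M.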

[11] = target: Sodium- and chloride-dependent betaine transporter (Homo sapiens, UniProt P48065); test: Inhibition of human BGT1/human GAT3 chimera B expresses in tsA201 cells assessed as reduction in [3H]GABA uptake after 3 mins by scintillation counting method; format: cell-based
Chain of Sodium- and chloride-dependent betaine transporter (Homo sapiens, UniProt P48065) (P48065 whole entry, looked up): as the sequence (P48065 whole entry I386F) above, with F386I counted along it
Summary of the method: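 BGT1/GAT3 chimeric constructs transiently expressed in tsA201 cells. After about 24 h, cells were washed in HEPES-buffered HBSS (1 mM CaCl2, 1 mM MgCl2, pH 7.4). IC50 came from variable-slope sigmoidal regression. Triplicates, at least two independent experiments.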

IC50 [6] [µM]	IC50 [10] [µM]	SMILES	IC50 [1] [µM]	IC50 [2] [µM]	inhibition [3]	IC50 ([4]; read-out: IC50) [µM]	IC50 ([4]; read-out: pIC50 (converted)) [µM]	inhibition [5]	IC50 ([6]; read-out: IC50) [µM]	IC50 [7] [µM]	IC50 [8] [µM]	inhibition [9]	IC50 ([10]; read-out: IC50) [µM]	IC50 [11] [mM]
		O=C(NC1CCN(Cc2ccccc2)CC1)c1ccc(Cl)nc1Cl	> 1000	> 400	inactive	47	43.7	inactive	> 1000	23	405	inactive	> 1000	> 1
> 100	> 100	O=C(NC1CCN(Cc2ccccc2)CC1)c1ccc(Cl)cc1Cl	> 300	> 200	Active	8		Active		19	460	Active		> 1
